The nature of the series: Toxicity liver stage against HepG2, at 10uM. The class given is cell-based. The arrangement: test concentration 10 uM, cell line HepG2-A16-CD81EGFP. The note with it: human, HepG2-A16-CD81EGFP cells; read-out: INHIBITION
Summed up:
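Uninfected HepG2-A16-CD81EGFP cells, 3 × 10^3 per well, 1536-well, plated on prespotted compound at 10 μM final, parasite-free screening media added to match infected plates; puromycin 10 μM positive, DMSO 0.5% negative; run in parallel with 48 h PbLuc assay at 37 °C, 5% CO2; viability by CellTiter-Glo luminescence, normalized to controls.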
For the molecule `Cc1csc(N2CCN(CC(=O)Nc3cccnc3)CC2C)n1` (stereo not given), the cytotoxicity at 10 µM turned out to be 14.1%.
For the molecule `Cc1n[nH]cc1C(=O)N1CCCC1c1cc[nH]n1` (stereo not given), the cytotoxicity at 10 µM is -23.1%.
`Cc1ccc(C)c(C(=O)NCC(c2cccn2C)N2CCCCCC2)c1` (stereo not given): the cytotoxicity at 10 µM came to 5.64%.
Under `Cc1nc(C)n(C2CCCN(C(=O)CCc3cscn3)C2)n1` (stereo not given) stands 6.74%; under `Cc1ccc(OCCn2cnc3oc(C)c(C(=O)O)c3c2=O)cc1`, -8.17%; under `Cc1cccc(CN2CCC3(CCN(c4ncccn4)CC3)C2=O)c1`, 5.32%.
The value for `CCOC(=O)CNC(=O)c1cc2n(n1)CCCO2` was 1.43%.
Consider `CCOCC1CN(Cc2ccco2)Cc2nccn2C1` (stereo not given), for which the cytotoxicity at 10 µM was -142%.
In the case of `c1csc(N2CCCN(c3ncnc4sccc34)CC2)n1`, the cytotoxicity at 10 µM is 45.3%.
The value for `Cc1nc2cc(O)nn2c(C)c1CCC(=O)N(C)Cc1cscn1` was -2.64%; that for `CN(C)[C@@H]1CCN(C(=O)Cc2cccs2)[C@H]1Cc1cnn(C)c1` was -72.2%; that for `O=C(NCC1(c2ccc(F)cc2)CCC1)N1CCC2(C1)OCCO2` was 2.58%.
For `Cc1cnc2n(c1=O)CC(C(=O)NCc1ccccc1Cl)CS2` (stereo not given), the cytotoxicity at 10 µM is -1.74%.
Under `Nc1cc2c(nn1)CCN(C(=O)c1ccccc1Oc1cccnc1)C2` stands -6.21%.
`c1cnc2c(c1)cc([C@H]1CCCO1)n2CCN1CCCC1`: the cytotoxicity at 10 µM was 0.975%.
`CC(C)=CCN1C(=O)[C@@H]2CC[C@H]1CN(Cc1cccnc1N)C2`: the cytotoxicity at 10 µM was determined as 12.3%.
The value for `CN(Cc1nc(CS(C)(=O)=O)no1)c1ccccc1` was 4.04%; that for `O=C(NCCC(O)c1ccco1)c1ccccc1Br` (stereo not given) was 0.957%.
Regarding `Cn1cc(CN2CCC3(CC2)COC(COc2ccccn2)C3)cn1` (stereo not given), the cytotoxicity at 10 µM was found to be 0.719%.
With `CCC(C(=O)NCC1=CCCN(C)C1)c1ccccc1` (stereo not given), the cytotoxicity at 10 µM is -2.65%.
Under `COc1ccc2oc(-c3cn(C)nc3C)c(O)c(=O)c2c1` stands 9.96%.
On to `Cc1ccc(Nc2nccc(C3CN(CC(N)=O)C3)n2)nc1`, for which the cytotoxicity at 10 µM was -1.91%.
Under `CN(C)C(=O)CN1CCC2(C1)CN(CC1CCOCC1)C2` stands -9.91%.
Under `CCS(=O)(=O)CC(=O)NC(c1ccc(F)cc1)C1CCCC1` (stereo not given) stands 4.57%.
Under `CN(C)c1ccc(CNC(=O)NCCc2cn3ccccc3n2)cn1` stands -3.06%; under `N#Cc1cn(C2CC2)c(=O)n(Cc2cc(-c3cccs3)on2)c1=O`, 0.38%; under `O=C(CN1CCCS1(=O)=O)Nc1cccc(COC2CCCCC2)c1`, 0.568%.
With `COC(=O)c1ccc(C(=O)N2CCc3c(ncn3C3CC3)C2)cc1`, the cytotoxicity at 10 µM was -3.34%.
`CC(C)c1nc(CSc2nnc(-c3cccs3)n2CC(N)=O)no1`: the cytotoxicity at 10 µM was -142%.
The value for `Cc1cc(CN2CCN(C(=O)NCc3ccc(C)s3)CC2)no1` was -2.84%; that for `COc1ccc(Br)cc1CN(C)C(C)c1nc(C)no1` (stereo not given) was -4.02%.
Under `CCc1nc(CN2CCN(C(=O)N3CCCCC3)CC2)cs1` stands -16%.
On to `CN1CCCn2c(nc(CNC(=O)c3nccn3C)cc2=O)C1`, for which the cytotoxicity at 10 µM came to 4.68%.
Under `CC(C)(C)c1ccn(C2(C(=O)O)CCN(c3ncccc3C#N)CC2)n1` stands -7.6%; under `CCS(=O)(=O)N1C[C@H]2CC[C@](O)(c3ccc(C)cc3)[C@H]2C1`, -23.2%.
The value for `O=C(COCC1CC1)N1CCN(C(=O)Cc2ccccn2)CC1` was 10.3%.
The value for `CCOCCC(=O)NCC(C)c1ccsc1` (stereo not given) was 15.1%; that for `COCc1noc(CN2CCCCC2CCc2cccs2)n1` (stereo not given) was 0.642%.
With `Cc1nc(CC(=O)N2CCCCC2Cn2cccn2)cs1` (stereo not given), the cytotoxicity at 10 µM was -1.55%.
Under `Cn1ccnc1Sc1ccc(S(N)(=O)=O)cn1` stands -1.6%; under `O=C(NCc1cc2n(n1)CCCN(Cc1ccc(CO)o1)C2)C1CCC1`, 5.46%; under `Cn1cc(CN2CC[C@@H](O)[C@@H]2Cc2ccccc2)cn1`, -71.2%.
Under `COCCN1C[C@H]2[C@@H](C1)N(Cc1ccc(C)o1)CC[C@H]2OC` stands -8.34%; under `NCC(c1ccc(Cl)cc1)N1CCc2sccc2C1` (stereo not given), 6.33%.
Consider `CS(=O)(=O)N1CCCCC1CCc1ccc(O)cc1` (stereo not given), for which the cytotoxicity at 10 µM is -0.311%.
Take `CN(C)CC1CN(Cc2coc(-c3cccc(F)c3)n2)CCO1` (stereo not given): the cytotoxicity at 10 µM was -17.2%.
Take `CC(C)N1CCC(Nc2ccn(Cc3ccccn3)n2)C1=O` (stereo not given): the cytotoxicity at 10 µM was -2.43%.
The value for `CCC(=O)N1CCC2(CC1)CC(CC(N)=O)c1ccc(F)cc12` (stereo not given) was 11.8%; that for `Cc1noc(C)c1C(=O)N1CC[C@]2(C[C@@H](OCc3cccnc3)CO2)C1` was -79.7%; that for `CN(CC(O)C1CC1)C(=O)Nc1ccc(F)c(-n2cccc2)c1` (stereo not given) was 2.2%.
Under `O=C(c1cc2c(s1)CCC2)N1CCC(c2cnccn2)CC1` stands -2.34%; under `Cc1ccc(N2CCN(C(=O)CCC(F)(F)F)C(C)C2)cc1` (stereo not given), -143%.
As to `Fc1cccc(-c2nc(CN3CCOC(Cn4cncn4)C3)co2)c1` (stereo not given), the cytotoxicity at 10 µM was -11.4%.
Under `Cc1nc[nH]c1CN1CCC(C2CCN(CCc3ccccc3)C2)CC1` (stereo not given) stands -3.52%; under `COCCN1CCC(CN(CC2CCCO2)C(=O)CCC(F)(F)F)CC1` (stereo not given), 2.13%.
For the molecule `Cc1noc(C(C)Nc2ccc3c(c2)CCC3)n1` (stereo not given), the cytotoxicity at 10 µM came to 1.84%.
The value for `COc1ccc(CN2CCC3(CC(C(=O)NCC(C)C)=NO3)C2)cc1` (stereo not given) was 11%; that for `CC(C)N1CCOC[C@H]1c1nc(C(C)(C)C)c[nH]1` was -1.99%.
Under `CN(C)S(=O)(=O)c1csc(C(=O)N2CCC(C(N)=O)CC2)c1` stands -46.5%; under `CCOCC1COCCC12CCN(C(=O)C1=CCCC1)CC2` (stereo not given), -2.35%.
Consider `Cc1cc(NC(=O)c2ccc(N3CCOCC3)c(C)c2)[nH]n1`, for which the cytotoxicity at 10 µM was -35.1%.
The value for `O=C(CNC(=O)c1c[nH]c2ccccc12)NCCCn1ccnc1` was -11.1%; that for `CS(=O)(=O)CCN1CCC(Nc2c(Cl)cccc2C#N)CC1` was 2.22%.
Under `CCCN1CCC(c2nc3ccc(-c4cccc(F)c4)cn3n2)CC1` stands -125%; under `Cc1cc(CNC(=O)CCc2c(C)nc3cc(O)nn3c2C)no1`, -3.27%; under `CN1CCN(C(=O)N2C[C@@H]3CC[C@H]2CN(Cc2ccccc2)C3)CC1`, -7.71%.
On to `COC[C@@H]1CC[C@H]2[C@H](CCN2S(=O)(=O)c2cccc(F)c2)O1`, for which the cytotoxicity at 10 µM worked out at 2.24%.
As for `O=C1CCCN1Cc1nnc2n1CCCN(C(=O)c1ccco1)C2`, the cytotoxicity at 10 µM amounted to 8.3%.
The value for `CC(C)[C@@H]1CN(S(=O)(=O)Cc2ccccc2)C[C@H]1NS(=O)(=O)N(C)C` was -0.625%; that for `Cc1ccc(C(=O)N(Cc2ccccc2F)C2CC2)c(=O)[nH]1` was 0.846%; that for `O=C(NC1CCC1)[C@H]1C[C@H]2CN(C(=O)Nc3ccc(F)cc3)C[C@@H]1O2` was 7.2%.
The value for `Cc1c(C2NC3(CCCC3)C(=O)N2CC2CC2)cc(C#N)n1C` (stereo not given) was -1.99%; that for `COc1cccc(CC(=O)N2CC[C@H]3[C@@H]2CCC(=O)N3C)c1` was -4.57%; that for `CCc1nnc(C2Cc3ccccc3CN2Cc2nc(C3CC3)no2)o1` (stereo not given) was -8.03%.
Regarding `CCC(=O)N1CCC(Oc2ccc(C(=O)NCCN(C)C)cc2Cl)CC1`, the cytotoxicity at 10 µM is 4.12%.
As for `COc1ccncc1NC(=O)c1[nH]nc(C(C)C)c1Br`, the cytotoxicity at 10 µM was determined as 4.04%.
In the case of `O=C(c1ccccn1)N1CCC2(COc3ncccc3S(=O)(=O)N2)C1` (stereo not given), the cytotoxicity at 10 µM amounted to 8.96%.
The value for `CCCN(CC)Cn1ncc2cn(-c3ccccc3)nc2c1=O` was 1.44%; that for `CCc1ccc(C(=O)O)cc1S(=O)(=O)Nc1ccc(F)c(C#N)c1` was -10.9%; that for `O=C(CC1CCCCC1)N1CCN(C(=O)NCc2ccccn2)CC1` was -4.02%.
The value for `Cc1cc(CS(=O)(=O)CC(=O)N2c3ccccc3CC2C)no1` (stereo not given) was -0.284%.
The value for `O=C1C(NS(=O)(=O)c2ccc(F)cc2F)CCN1Cc1ccccc1` (stereo not given) was -0.885%; that for `O=C(NCC1CC1)[C@H]1C[C@@H]2CCN(Cc3ccc4c(c3)OCO4)C[C@@H]2O1` was -0.208%.
Consider `CCC(NC(=O)CC1CCN(CC)CC1)c1cn2cccnc2n1` (stereo not given), for which the cytotoxicity at 10 µM was 2.46%.
Consider `COc1ccc(CN(C)C(=O)NCc2c(C)cc(C)nc2OC)cc1`, for which the cytotoxicity at 10 µM was -7.11%.
The value for `CCc1cccc(NC(=O)CCN2CC=C(c3cnn(C)c3)CC2)c1` was 1.2%.
With `CC1CN(C)c2ccccc2CN1C(=O)c1ccncc1F` (stereo not given), the cytotoxicity at 10 µM was -16.9%.
In the case of `c1cnc(-c2nn3c(CN4CCCCCC4)nnc3s2)cn1`, the cytotoxicity at 10 µM stood at 10.8%.
For `COc1ccc(NC(=O)N(C)Cc2ccsc2)cn1`, the cytotoxicity at 10 µM was -2.36%.
As for `CNC(=O)[C@@H]1C[C@H]2CN(Cc3ccco3)C[C@H]2N1C`, the cytotoxicity at 10 µM was found to be 7.76%.
The value for `CC(C)N1C(=O)CC(NC(=O)c2cc(Cl)sc2Cl)C1=O` (stereo not given) was -2.27%; that for `COc1ccc(-n2nc(C)c(C(C)=O)c2C)cc1C(N)=O` was -3.41%.
Under `COc1ccc(C(C)NCCc2ccc(NC(C)=O)cc2)c(OC)c1` (stereo not given) stands 4.49%; under `O=C1COC2(CCN(Cc3ccoc3)CC2)CN1CCn1cccn1`, 6.95%; under `Cc1ncc(CNCC(=O)NC2CCCCC2)n1-c1ccccc1`, -4.75%.

For the origin of these results see ChEMBL document CHEMBL4513216, “Probing the Open Global Health Chemical Diversity Library for Multistage-Active Starting Points for Next-Generation Antimalarials” (ACS Infect Dis, 2020).
